High-throughput results (PubChem)
CHO-K1 Ca antag: nonselective inhibitor or artifact in parental CHO-K1 cells. inhibition, % at 3 µM. actives 0.6% (n = 360,000). ATP-induced calcium, Fluo-8 fluorescence. AID 602250;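 active means inhibition above a per-plate cutoff, the plate's mean sample inhibition plus 3 SD, cut at about 24% in these data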;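 further: 0% = DMSO plus EC80 ATP and 100% = DMSO alone without ATP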
M1 ag parental: nonselective activator or artifact in parental CHO-K1 cells; actives 0.48% (n = 360,000); Fluo-8 calcium fluorescence; scaled to maximal ATP response, vehicle zero; AID 602248; activation, % at 3 µM; in the data active means activation above about 15%;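 further: untransfected CHO-K1 host cells lacking M1 receptor as counterscreen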
CHO parental Ca: signal in parental CHO cells, OX1R antagonist counter-screen; parental CHO-K1, ATP-induced calcium, Fluo-8 fluorescence; inhibition, % at 5.6 µM; actives 0.63% (n = 330,000);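 active means inhibition above that plate's mean sample inhibition plus 3 SD, cut at about 26% in these data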;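 further: 0% = ATP-challenged DMSO wells and 100% = DMSO wells without ATP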
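Measured by: calcium-sensitive Fluo-8 fluorescence / Test system: CHO parental line / Controls: ATP-challenged DMSO wells low, unchallenged DMSO wells high / Measure: % inhibition / Compound: single nominal dose of 5.6 µM per compound / Replicates: single well per compound, no replicates / Reagent: ATP as calcium-mobilizing challenge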
M1 PAM parental: M1 PAM counterscreen hit in parental CHO-K1 cells; ATP EC20, Fluo-8 calcium fluorescence; 0% at ATP EC20, 100% at ATP max; activation, % at 3 µM; actives 0.02% (n = 360,000); AID 602247;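 active means activation above the run cutoff, the mean activation of all test compounds plus 3 SD, cut at about 40% in these data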;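 further: peak over basal fluorescence ratio in a 140 s read after ATP addition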
OX1R antag-1: OX1R (human) antagonism; O43613; OX1R-expressing cells, FRET antagonist read-out; inhibition, % at 6.6 µM; actives 1.8% (n = 330,000); AID 485270; in the data active means inhibition mostly above about 38%, no sharp cut-off; inactive means mostly below about 40%;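 further: 0% = agonist challenge alone and 100% = reference antagonist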
Target sequence (O43613 whole entry, looked up): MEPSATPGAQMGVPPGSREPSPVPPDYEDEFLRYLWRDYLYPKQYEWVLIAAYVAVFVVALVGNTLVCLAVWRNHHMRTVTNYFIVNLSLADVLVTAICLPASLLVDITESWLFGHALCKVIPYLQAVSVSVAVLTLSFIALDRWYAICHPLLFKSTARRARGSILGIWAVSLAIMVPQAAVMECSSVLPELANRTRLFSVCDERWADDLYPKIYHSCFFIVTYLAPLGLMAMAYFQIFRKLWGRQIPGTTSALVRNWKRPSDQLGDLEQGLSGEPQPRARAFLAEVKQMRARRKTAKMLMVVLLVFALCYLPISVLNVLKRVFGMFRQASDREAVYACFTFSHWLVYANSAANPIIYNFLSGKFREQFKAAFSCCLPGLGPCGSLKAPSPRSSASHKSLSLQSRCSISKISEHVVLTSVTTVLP
OX1R antag-2: blocks the human orexin 1 receptor | O43613 | CHO/OX1R cells, Fluo-8 calcium fluorescence, orexin A | inhibition, % at 5 µM | actives 0.43% (n = 330,000);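 active means inhibition above its plate's threshold, mean inhibition of all tested compounds on the plate plus 3 SD, cut at about 37% in these data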;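 further: 0% = orexin A challenge wells and 100% = SB-334867-A antagonist wells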
* = called active by the depositor; . = no result shown. An excerpt weighted towards active compounds, which were near 2.9% of everything screened.

SMILES	CHO-K1 Ca antag	M1 ag parental	CHO parental Ca	M1 PAM parental	OX1R antag-1	OX1R antag-2
CC(=O)c1cccc(NC(=O)COc2ccccc2)c1	31.9*	-0.1	-8.3	-7.9	17.1	-7.9
CCOC(=O)Cc1csc(NC(=O)Nc2cccs2)n1	-11.0	16.2*	-8.0	-20.7	-1.2	-4.9
COC(=O)CCSC(=S)N1CCOCC1	1.8	0.9	-8.8	1.6	7.2	-7.9
CSc1ccc(Cn2nnc(C(=O)NCc3ccccc3)c2N)cc1	-0.9	19.0*	4.8	21.9	1.7	25.1
O=C(CSc1nnc(COc2ccccc2)o1)N1CCCCC1	5.8	1.4	-14.3	-12.2	8.4	-13.0
FC(F)Oc1ccc(NC(=S)NCc2ccccc2)cc1Cl	11.7	13.1	34.0*	3.8	13.9	9.2
O=C1C(NS(=O)(=O)c2ccc(Br)cc2)=C(N2CCCCC2)C(=O)c2ccccc21	-3.9	0.3	-28.8	-24.4	53.0*	-34.5
CC(C)CCNC(=S)Nc1ccc([N+](=O)[O-])cc1	28.9*	12.7	28.2	-11.5	45.4	39.3
Cc1cc(C)c2nc(Cl)c(Cl)nc2c1	-3.2	-0.3	-14.1	-9.5	9.4	-16.9
Cc1ccc(NC(=O)CNC2CCCCC2)cc1Cl	11.1	-0.6	7.8	-18.8	33.8	-12.9
COc1cccc(C(=O)NCC(=O)N2CCN(c3ccc(C(F)(F)F)cn3)CC2)c1	27.5*	3.6	.	-30.5	.	.
Cc1nc2ccc(S(=O)(=O)NCC(=O)NCCc3ccc(Cl)cc3)cc2s1	4.8	1.6	-12.5	-9.6	13.1	-24.1
O=C(NC1CCCCC1)C1CC(=O)N(CCc2ccc(F)cc2)C1 (stereo not drawn)	-18.6	1.0	-3.5	16.1	15.5	-26.0
Cc1ccc(NC(=O)Nc2cccc([N+](=O)[O-])c2)cc1F	16.6	15.4*	8.5	13.4	35.9	14.8
CN1/C(=C\C=O)C(C)(C)c2ccccc21	-11.0	0.5	6.3	10.9	-4.8	2.5
O=c1oc2ccccc2c(O)c1CN1CCCCC1	11.7	2.7	1.0	6.6	68.0*	6.6
CC(C)OCCCNC1=C(Cl)C(=O)c2ccccc2C1=O	-6.5	0.4	-6.7	12.7	68.6*	-17.5
CN(C)c1ccc(Nc2ccc([N+](=O)[O-])cn2)cc1	6.6	-0.5	3.8	-9.4	43.2*	-13.4
Cc1cc(N2CCCCC2)nc(NCc2ccccc2)n1	12.7	19.8*	7.9	0.1	14.1	-10.4
CC1CCN(c2cc(N(C)CCO)c([N+](=O)[O-])c3nonc23)CC1	-3.7	-0.8	-4.5	3.3	38.8	-13.2
NC(=O)CSc1ncc(-c2ccccc2)[nH]1	1.0	-0.1	-2.1	2.6	7.3	-4.4
Cc1cc(C(=O)CN2C(=O)NC3(CCCc4sccc43)C2=O)c(C)n1-c1ccc(Cl)cc1 (stereo not drawn)	-0.5	0.4	-9.7	7.9	49.6*	4.3
Cc1cc(Cl)ccc1NC(=S)NCc1ccc(S(N)(=O)=O)cc1	-1.7	-0.3	9.7	16.1	12.9	0.7
Cc1ccc(Cl)cc1NC(=O)c1ccc(CSc2nnnn2C)cc1	25.6*	0.6	-18.6	-4.7	1.2	-18.1
COCCCNc1c2c3c(cccc3[nH]c1=O)C(=O)c1ccccc1-2	56.5*	285.2*	89.3*	-16.4	55.9*	95.0*
SMILES	CHO-K1 Ca antag	M1 ag parental	CHO parental Ca	M1 PAM parental	OX1R antag-1	OX1R antag-2
CC(C)(C)n1ncc2c(=O)n(Cc3cccc(Cn4cnc5c(cnn5C(C)(C)C)c4=O)c3F)cnc21	10.2	0.1	61.9*	-22.5	29.1	63.9*
COc1ccc(C)cc1NC(=O)c1ccc2c(O)c(S(=O)(=O)c3ccccc3)c(=O)[nH]c2c1	9.3	0.0	-7.8	-17.7	6.5	-10.5
O=C1CNC(=O)/C(=C\c2ccccc2)N1	-1.7	0.4	1.9	10.4	14.0	11.4
COc1ccc(/C=C2\CCCC3C2=NN(C(=O)c2ccco2)C3c2ccc(OC)c(OC)c2)cc1OC (stereo not drawn)	-0.4	0.1	-29.7	4.4	5.3	-31.7
O=C(Nc1nnc([C@@H]2C[C@H](O)[C@@H](CO)O2)s1)c1cccc(C(F)(F)F)c1	-10.4	0.4	.	18.6	.	.
O=C1OC(CC(=O)N(Cc2nnc(-c3ccccc3Cl)o2)C2CC2)c2ccccc21 (stereo not drawn)	-13.1	1.8	-20.8	6.3	11.6	-19.2
COc1cc(C(=O)NNC(=S)NC(=O)c2ccccc2C)cc(OC)c1OC	5.8	23.7*	-0.4	5.8	11.5	21.8
COc1ccc(C)cc1NC(=O)C(=O)NNC(=O)COc1ccc(Cl)cc1	-7.6	-0.3	35.5*	9.5	18.8	28.5
COc1ccc(/C=N/NC(=O)c2cc(-c3ccccc3)nc3ccccc23)c(OC)c1	-7.2	2.4	-12.3	23.1	42.3*	20.5
CCn1c(Cn2nnc(-c3ccccc3)n2)nnc1SCC(=O)Nc1ccc(C(C)=O)cc1	-19.5	3.0	-29.9	9.2	10.5	-13.4
COc1cccc(C(=O)OCC(=O)Nc2ccccc2N2CCOCC2)c1	-4.7	1.7	-14.2	12.1	23.8	-25.3
O=C(c1cccc(N2C(=O)c3ccccc3C2=O)c1)N1CCCCCC1	-5.8	1.0	-19.4	2.0	14.3	-29.3
O=C(Oc1c(Cl)cc(Cl)c2cccnc12)c1ccco1	3.0	1.6	33.6*	-4.5	35.9	44.3
COc1ccccc1C(CNc1ncccc1[N+](=O)[O-])N(C)C (stereo not drawn)	-12.5	0.6	-12.7	14.4	67.2*	-12.3
COc1ccc([N+](=O)[O-])c2c(=O)ccoc12	0.2	0.1	-7.8	7.5	29.5	-10.7
CC(C)C(=O)Nc1nnc(NC(=S)Nc2ccccc2)s1	-1.9	19.2*	0.0	9.5	24.1	-10.2
CCOC(=O)c1cc2c(=O)n3ccccc3nc2n(C(C)C)c1=NC(=O)c1ccncc1	0.2	0.2	-13.2	-2.6	43.2	-13.5
Cc1cc(C)n2nc(-c3sccc3-n3c(C)ccc3C)cc2n1	-2.1	0.2	-16.2	3.2	76.2*	33.2
CCOC(=O)c1nn(-c2ccc(C)cc2)c(=O)c2c(N)scc12	32.8*	-0.8	-17.9	-9.4	76.6*	-16.6
Cc1ccc(COc2ccsc2C(=O)O)cc1	0.3	15.1*	.	17.7	.	.
Cc1onc(-c2ccccc2Cl)c1C(=O)Nc1ccccc1O	-8.8	1.3	-23.0	3.2	16.3	-21.6
CC1(C)CC(=O)c2ccc(OCc3ccc([N+](=O)[O-])cc3)cc2O1	29.8*	-0.5	-5.3	-19.8	10.6	-12.8
Cc1ccc(C(=O)N2CCN(c3ccc(NC(=S)NC(=O)Cc4ccccc4)cc3)CC2)cc1	24.2*	21.4*	3.3	5.5	20.5	1.3
Cc1c(NC(=O)C(C)OC(=O)/C=C/c2ccc3c(c2)OCO3)c(=O)n(-c2ccccc2)n1C (stereo not drawn)	-9.1	0.3	-7.2	11.7	16.1	-30.9
